{"source": "paper PMC2141641", "about": "(The Journal of Cell Biology, 1997)", "key": {"[1]": {"tested_on": "CD36", "conditions": "cited from earlier work"}, "[2]": {"tested_on": "CD36-transfected HUVECs", "assay": "Migration assay of CD36-transfected HUVEC clones", "format": "cell-based, human", "conditions": "TSP-1 2 nM, bFGF", "how_it_was_run": "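HUVECs at passage 2 were lipofected with a CD36 plasmid (30 μg DNA, 5 h, 37°C) and selected in 100 μg/ml G418. Cloned lines were checked for CD36 by flow cytometry. Clones migrated toward bFGF in a Boyden chamber (4 h, 37°C) with 2 nM TSP-1, with or without 10 μg/ml anti-CD36 antibody OKM-5. Four experiments; normalized to bFGF minus background.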"}, "[3]": {"tested_on": "neovascularization, polyvinyl sponge", "conditions": "polyvinyl sponge assay; ref Good et al., 1990; Tolsma et al., 1993; cited from earlier work"}, "[4]": {"tested_on": "CD36 null animals", "conditions": "ref Febbraio, M., O.V. Volpert, N.P. Bouck, and R.L. Silverstein, unpublished data; cited from earlier work"}, "[5]": {"tested_on": "Human dermal microvascular endothelial cells (HMVECs)", "assay": "Endothelial cell migration assay, HMVECs", "format": "cell-based", "conditions": "for inhibition of bFGF-induced HMVEC migration by other CD36 ligands / effect on migration when tested alone: 2 μg/ml", "how_it_was_run": "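Human dermal microvascular cells (passages 6–9) were serum-starved and then migrated in a Boyden chamber 4 h at 37°C toward bFGF. Collagen I, LDL and copper-oxidized LDL were tested at 2 μg/ml, with or without 10 μg/ml anti-CD36 IgG added to both wells. Quadruplicate wells, two experiments. Counts were normalized to bFGF minus control-medium background. Two-tailed t test was run on raw data.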"}, "[6]": {"tested_on": "Bovine adrenal capillary endothelial cells (BCECs)", "assay": "Endothelial cell migration assay, BCECs", "format": "cell-based", "how_it_was_run": "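Bovine adrenal capillary cells (DME, 10% donor calf serum, 1% endothelial mitogen; passage 15) were starved overnight in DME/0.1% BSA. 3 × 10^4 cells/well were attached 2 h at 37°C to a gelatinized membrane in an inverted Boyden chamber, then reinverted. GST–CD36 fusion proteins were preincubated with 2 nM TSP-1, warmed to room temperature, and added to the top wells. Migration to bFGF ran 4 h at 37°C. Migrated cells/10 high-power fields counted; normalized to bFGF minus background.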"}, "[7]": {"tested_on": "CD36-transfected HUVECs", "assay": "Tube formation assay in Matrigel, CD36-transfected HUVECs", "format": "cell-based, human", "conditions": "24 h at 37°C, endogenous TSP-1 expression by clones"}, "[8]": {"tested_on": "endothelial cells", "conditions": "in vitro; ref Tolsma et al., 1997; cited from earlier work"}, "[9]": {"tested_on": "endothelial cells", "conditions": "cited from earlier work"}, "[10]": {"tested_on": "neovascularization, rodent cornea", "conditions": "rodent cornea assay; ref Good et al., 1990; Tolsma et al., 1993; cited from earlier work"}, "[11]": {"tested_on": "Melanoma cells not transfected with CD36", "conditions": "ref Silverstein et al., 1992; cited from earlier work"}, "[12]": {"tested_on": "endothelial cells", "conditions": "in vitro; ref Iruela-Arispe et al., 1991; DiPietro et al., 1994; Canfield and Schor, 1995; cited from earlier work"}, "[13]": {"tested_on": "neovascularization in vivo", "conditions": "ref O'Reilly et al., 1994; cited from earlier work"}}, "data": [{"substance": "Thrombospondin-1 [TSP-1]", "values": [{"measurement": "interaction of TSP-1 with CD36 amino acids 93–120", "setting": "[1]; minimal region of CD36, ref Pearce et al., 1995", "result": "specific, saturable, and reversible manner"}, {"measurement": "TSP-1 inhibition of migration of CD36-transfected clone 35", "setting": "[2]; clone 35 (very low CD36)", "result": "refractory to TSP-1 inhibition"}, {"measurement": "TSP-1 inhibition of migration of CD36-transfected clones 31 and 36", "setting": "[2]; clones 31 and 36 (higher CD36)", "result": "sensitive to TSP-1 inhibition"}, {"measurement": "prevention of neovascularization in vivo, polyvinyl sponge", "setting": "[3]", "result": "able to prevent neovascularization in vivo"}, {"measurement": "inhibition of corneal neovascularization in CD36 null animals", "setting": "[4]", "result": "defective in CD36 null animals"}, {"measurement": "inhibition of bFGF-induced HMVEC migration by TSP-1", "setting": "[5]; TSP-1 2 nM", "result": "inhibition of bFGF-induced migration of HMVECs by TSP-1"}, {"measurement": "inhibition of bFGF-induced migration by TSP-1, BCEC", "setting": "[6]; TSP-1 2 nM", "result": "TSP-1 inhibition of bFGF-induced migration"}, {"measurement": "TSP-1 inhibition of tube formation after CD36 transfection", "setting": "[7]", "result": "became sensitive to TSP-1 inhibition of both migration and tube formation"}, {"measurement": "concentration inhibiting lumen formation", "setting": "[8]", "result": "below 20 nM"}, {"measurement": "concentrations effective in vitro (inhibition of angiogenesis)", "setting": "[9]; ref Good et al., 1990, Tolsma et al., 1993", "result": "subnanomolar"}, {"measurement": "concentration inhibiting endothelial cell migration (biphasic dose response)", "setting": "[9]; ref Taraboletti et al., 1990, Tolsma et al., 1993, Gao et al., 1996", "result": "less than 20 nM"}, {"measurement": "prevention of neovascularization in vivo, rodent cornea", "setting": "[10]", "result": "able to prevent neovascularization in vivo"}, {"measurement": "TSP-1 binding to melanoma cells not transfected with CD36", "setting": "[11]", "result": "do not bind TSP-1"}, {"measurement": "concentration inhibiting tube formation", "setting": "[12]", "result": "below 20 nM"}]}, {"substance": "FP93-120: GST–CD36 fusion protein containing the TSP-1 binding region, amino acids 93–120 (YRVRFLAKENVTQDAEDNTVSFLQPNGA; left off: GST, end not stated, kept) [reference compound]", "values": [{"measurement": "block of inhibition of migration by Col overlap peptide", "setting": "[6]; Col overlap 30 μM, bFGF, fusion protein preincubated 2 h at 4°C", "result": "blocked the inhibitory effects of Col overlap"}]}, {"substance": "Angiostatin", "values": [{"measurement": "inhibition of corneal neovascularization in CD36 null animals", "setting": "[4]", "result": "not by angiostatin is defective in CD36 null animals"}, {"measurement": "inhibition of HMVEC migration by angiostatin", "setting": "[5]; angiostatin 2 μg/ml, bFGF, control inhibitor", "result": "inhibition of endothelial cell migration by angiostatin"}, {"measurement": "inhibition of angiogenesis in vivo by angiostatin", "setting": "[13]", "result": "of angiogenesis in vivo"}, {"measurement": "inhibition of endothelial cell migration in vitro by angiostatin", "setting": "[9]; ref Gately et al., 1996", "result": "well-established inhibitor of endothelial cell migration in vitro"}]}, {"substance": "human type I collagen [human collagen I]", "values": [{"measurement": "inhibition of bFGF-induced HMVEC migration by other CD36 ligands", "setting": "[5]", "result": "inhibited bFGF-induced HMVEC migration"}, {"measurement": "effect on migration when tested alone", "setting": "[5]", "result": "no significant effect on migration"}]}, {"substance": "low-density lipoprotein [LDL]", "values": [{"measurement": "binding of unoxidized LDL to CD36", "setting": "[1]; ref Endemann et al., 1993", "result": "unable to bind CD36"}, {"measurement": "inhibition of bFGF-induced HMVEC migration by other CD36 ligands", "setting": "[5]", "result": "failed to influence HMVEC migration"}, {"measurement": "effect on migration when tested alone", "setting": "[5]", "result": "no significant effect on migration"}]}, {"substance": "oxidized low-density lipoprotein [OxLDL]", "values": [{"measurement": "inhibition of bFGF-induced HMVEC migration by other CD36 ligands", "setting": "[5]", "result": "inhibited bFGF-induced HMVEC migration"}, {"measurement": "effect on migration when tested alone", "setting": "[5]", "result": "no significant effect on migration"}, {"measurement": "concentration below which ineffective at inhibiting migration", "setting": "[5]; bFGF-induced HMVEC migration, data not shown", "result": "below 0.1 nM"}]}, {"substance": "glutathione-S-transferase [GST, reference compound]", "values": [{"measurement": "block of TSP-1 inhibition of bFGF-induced migration", "setting": "[6]; TSP-1 2 nM, fusion protein preincubated 2 h at 4°C, migration 4 h at 37°C", "result": "ineffective"}]}]}
